Results on 1 compound are retold here after ChEMBL document CHEMBL3259569 (J Med Chem, 2014).

The source made the active and inactive calls. The rule behind the calls is not given here.

Series [1] deals with T1, Protein deacetylase HDAC6 (Homo sapiens, UniProt Q9UBN7).
T1 sequence (Q9UBN7 whole entry): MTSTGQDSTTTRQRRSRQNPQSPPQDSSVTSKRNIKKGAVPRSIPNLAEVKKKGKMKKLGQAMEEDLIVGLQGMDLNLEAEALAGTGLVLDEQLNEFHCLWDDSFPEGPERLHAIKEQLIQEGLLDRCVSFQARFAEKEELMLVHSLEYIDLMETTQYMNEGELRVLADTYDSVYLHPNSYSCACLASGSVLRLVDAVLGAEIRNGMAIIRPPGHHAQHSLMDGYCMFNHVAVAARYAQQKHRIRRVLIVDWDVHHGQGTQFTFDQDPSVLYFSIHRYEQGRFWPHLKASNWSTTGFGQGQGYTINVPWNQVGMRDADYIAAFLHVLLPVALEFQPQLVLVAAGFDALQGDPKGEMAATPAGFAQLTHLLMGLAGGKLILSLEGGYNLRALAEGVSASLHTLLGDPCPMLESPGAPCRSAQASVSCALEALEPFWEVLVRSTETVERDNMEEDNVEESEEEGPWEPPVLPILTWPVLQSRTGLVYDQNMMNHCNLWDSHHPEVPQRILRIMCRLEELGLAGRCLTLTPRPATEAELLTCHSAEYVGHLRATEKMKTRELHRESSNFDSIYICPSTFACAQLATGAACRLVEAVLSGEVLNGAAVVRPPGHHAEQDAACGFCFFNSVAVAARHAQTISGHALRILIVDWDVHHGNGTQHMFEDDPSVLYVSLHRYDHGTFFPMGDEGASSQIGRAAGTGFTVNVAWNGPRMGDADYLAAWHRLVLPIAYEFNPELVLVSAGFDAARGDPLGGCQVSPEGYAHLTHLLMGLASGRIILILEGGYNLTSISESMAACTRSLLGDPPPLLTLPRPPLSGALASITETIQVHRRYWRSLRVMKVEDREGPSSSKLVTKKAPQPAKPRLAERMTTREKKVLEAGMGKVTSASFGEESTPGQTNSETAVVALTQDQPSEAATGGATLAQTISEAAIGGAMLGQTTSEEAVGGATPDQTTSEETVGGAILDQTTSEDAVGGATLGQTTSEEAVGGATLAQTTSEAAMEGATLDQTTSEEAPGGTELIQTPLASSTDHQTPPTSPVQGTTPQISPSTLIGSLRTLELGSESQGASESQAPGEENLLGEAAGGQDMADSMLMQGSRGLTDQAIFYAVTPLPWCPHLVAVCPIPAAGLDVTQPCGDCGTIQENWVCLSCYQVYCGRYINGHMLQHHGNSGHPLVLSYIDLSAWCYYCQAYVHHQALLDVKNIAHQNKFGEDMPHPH
As to the kind of experiment: Inhibition of HDAC6 (unknown origin) using RHKK(Ac) (379 to 382) p53 peptide as substrate by fluorescence assay.

The nature of series [2]: Cytotoxicity against human HSC3 cells by MTT assay. The class given is functional, cell-based. Particulars: HSC-3. A general note: Formazan colour is commonly taken as a measure of viable cells.
A short description of series [3]: Half life in ICR mouse at 2 mg/kg, iv by LC-MS/MS analysis. Set-up: dose 2 mg/kg, route intravenous. As to conditions: in vivo. The series is classed as ADME, organism-based.
For a further series, the system named is PC-3. As to the kind of experiment: Cytotoxicity against human PC3 cells by MTT assay. The series is classed as functional, cell-based.
A short description of series [4]: Cmax in ICR mouse at 10 mg/kg, po by LC-MS/MS analysis. The class given is ADME, organism-based. Also on record: dose 10 mg/kg, route oral. As to conditions: in vivo.
The nature of series [5]: Cytotoxicity against human H460 cells by MTT assay. Particulars: NCI-H460. The series is classed as functional, cell-based. Put shortly: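 Antiproliferative IC50 in H460 cells; mean ± SD of at least three independent experiments.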
In another series the test system is TSGH. As to the kind of experiment: Cytotoxicity against human TSGH cells by MTT assay. The class given is functional, cell-based.
Series [6] has as its target Histone deacetylase (Homo sapiens) (UniProt Q13547+O15379+Q9UBN7+Q92769+Q9UQL6+Q8WUI4+Q9BY41+Q96DB2+P56524+Q9UKV0+Q969S8). Particulars: HCT-116, 1 uM.
A further series concerns the target T2, Histone deacetylase 7 (Homo sapiens, UniProt Q8WUI4).
T2 sequence (Q8WUI4 whole entry): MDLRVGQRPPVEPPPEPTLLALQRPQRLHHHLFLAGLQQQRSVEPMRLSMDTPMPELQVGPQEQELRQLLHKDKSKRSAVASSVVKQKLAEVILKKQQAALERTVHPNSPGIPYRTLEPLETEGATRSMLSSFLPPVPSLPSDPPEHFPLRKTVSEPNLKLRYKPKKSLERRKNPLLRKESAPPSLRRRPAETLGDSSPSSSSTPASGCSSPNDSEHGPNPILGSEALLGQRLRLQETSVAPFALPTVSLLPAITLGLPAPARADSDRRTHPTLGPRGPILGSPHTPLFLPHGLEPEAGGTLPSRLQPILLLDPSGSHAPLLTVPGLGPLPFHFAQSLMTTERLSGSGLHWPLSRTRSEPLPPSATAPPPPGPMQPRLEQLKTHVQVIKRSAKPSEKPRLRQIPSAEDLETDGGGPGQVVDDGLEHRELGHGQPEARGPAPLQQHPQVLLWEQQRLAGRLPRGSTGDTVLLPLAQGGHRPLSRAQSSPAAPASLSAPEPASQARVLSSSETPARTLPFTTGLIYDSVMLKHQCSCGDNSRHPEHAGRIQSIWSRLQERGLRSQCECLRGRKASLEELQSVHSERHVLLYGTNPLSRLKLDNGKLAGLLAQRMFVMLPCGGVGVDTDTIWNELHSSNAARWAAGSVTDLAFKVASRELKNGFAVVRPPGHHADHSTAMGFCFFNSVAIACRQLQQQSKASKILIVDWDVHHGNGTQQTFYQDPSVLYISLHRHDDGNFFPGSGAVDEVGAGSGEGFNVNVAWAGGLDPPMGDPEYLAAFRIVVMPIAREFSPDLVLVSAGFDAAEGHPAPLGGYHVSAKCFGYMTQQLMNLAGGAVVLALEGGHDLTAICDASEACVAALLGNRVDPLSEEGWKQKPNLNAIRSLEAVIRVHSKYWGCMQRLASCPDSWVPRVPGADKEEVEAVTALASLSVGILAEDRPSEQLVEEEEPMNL
In words: Inhibition of HDAC7 (unknown origin) by fluorescence assay. Put shortly:
(§1)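 Run by a contract testing lab. Compounds were dissolved in DMSO and tested in 10-dose IC50 mode, using 3-fold serial dilution starting at 10 μM. IC50 was taken from the dose series.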

The target of another series is T3, Histone deacetylase 8 (Homo sapiens, UniProt Q9BY41).
T3 sequence (Q9BY41 whole entry): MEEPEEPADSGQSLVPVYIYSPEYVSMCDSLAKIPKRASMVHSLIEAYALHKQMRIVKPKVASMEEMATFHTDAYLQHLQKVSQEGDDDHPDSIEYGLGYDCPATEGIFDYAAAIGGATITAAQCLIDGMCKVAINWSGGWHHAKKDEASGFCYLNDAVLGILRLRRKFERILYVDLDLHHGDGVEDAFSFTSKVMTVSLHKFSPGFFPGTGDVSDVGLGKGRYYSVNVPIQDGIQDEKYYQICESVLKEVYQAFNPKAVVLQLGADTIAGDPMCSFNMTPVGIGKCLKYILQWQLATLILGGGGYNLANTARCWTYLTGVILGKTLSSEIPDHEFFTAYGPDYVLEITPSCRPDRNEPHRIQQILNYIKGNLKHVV
As to the kind of experiment: Inhibition of HDAC8 (unknown origin) by fluorescence assay. Put shortly: as §1

One may read the IC50 as the concentration that gives 50% inhibition. A lower IC50 goes with higher potency. The half-life is the time in which the quantity being followed falls by half. A lower half-life goes with rapid decline. One may read the Cmax as the highest concentration seen after dosing. With `O=C(/C=C/c1cccc(S(=O)(=O)n2ccc3cccnc32)c1)NO`, the IC50 turned out to be 5.2 nM in [1]; 660 nM in [2]; 1630 nM with PC-3; 570 nM in series [5]; 2100 nM in the series on TSGH; 4.11 µM at Histone deacetylase 7. Besides, the midpoint of inhibition on Histone deacetylase 8, the IC50, lay at 1390 nM. The half-life in series [3] was 150 min. The compound also came in with a Cmax in [4] of 409 ng/mL. In addition, in series [6], the inhibition entry was “inactive”.
